Measured values from ChEMBL document CHEMBL1255255, “Highly variable penicillin resistance determinants PBP 2x, PBP 2b, and PBP 1a in isolates of two Streptococcus pneumoniae clonal groups, Poland 23F-16 and Poland 6B-20” (2008).
Residue numbers refer to the chain shown, from its start. Values after ≈ are worked out from the molar mass of the structure shown. Active and inactive are the calls of the source. The rule behind the calls is not given here.

Columns and labels:
[1] = target: T1, Penicillin-binding protein 2x (Streptococcus pneumoniae serotype 4 (strain ATCC BAA-334 / TIGR4)) (UniProt P14677); assay: Binding affinity to PBP 2x in Streptococcus pneumoniae isolate 909 at 1.1 ng/ml to 1.1 ug /ml
T1 sequence (whole entry): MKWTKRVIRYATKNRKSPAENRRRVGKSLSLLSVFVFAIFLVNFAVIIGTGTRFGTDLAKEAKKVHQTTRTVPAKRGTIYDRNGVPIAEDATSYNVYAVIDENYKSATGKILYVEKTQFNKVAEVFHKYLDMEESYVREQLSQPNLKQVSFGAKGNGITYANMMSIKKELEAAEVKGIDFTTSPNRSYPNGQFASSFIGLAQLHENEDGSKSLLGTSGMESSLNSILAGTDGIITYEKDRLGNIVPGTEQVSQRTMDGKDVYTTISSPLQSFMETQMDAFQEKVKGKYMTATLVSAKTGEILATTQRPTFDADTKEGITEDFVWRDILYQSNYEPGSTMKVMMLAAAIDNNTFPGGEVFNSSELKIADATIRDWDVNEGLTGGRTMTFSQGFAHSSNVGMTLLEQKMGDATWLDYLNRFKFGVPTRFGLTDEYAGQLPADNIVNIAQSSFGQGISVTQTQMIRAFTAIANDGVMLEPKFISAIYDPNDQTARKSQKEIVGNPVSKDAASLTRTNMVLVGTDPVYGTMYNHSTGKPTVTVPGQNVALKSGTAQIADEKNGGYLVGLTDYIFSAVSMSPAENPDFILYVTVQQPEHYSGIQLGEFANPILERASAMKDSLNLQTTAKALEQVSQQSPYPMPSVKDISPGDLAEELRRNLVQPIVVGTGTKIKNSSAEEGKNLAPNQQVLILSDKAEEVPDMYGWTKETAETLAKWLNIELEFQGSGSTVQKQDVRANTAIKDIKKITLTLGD
Summary of the method: (§1)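 Cells grown at 37°C without aeration in C medium with 0.2% yeast extract, monitored by nephelometry, harvested at 80 to 100 nephelometry units and resuspended in 20 mM sodium phosphate (pH 7.2) with 0.2% Triton X-100. Lysate aliquots labeled with decreasing Bocillin FL (1.1, 0.36, 0.11, 0.036 μg/ml, onward) for 30 min at 37°C. PBPs were resolved by SDS-PAGE (7.5% resolving gel) and read by fluorescence imaging.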

[2] = target: T1, Penicillin-binding protein 2x (Streptococcus pneumoniae serotype 4 (strain ATCC BAA-334 / TIGR4)); assay: Binding affinity to PBP 2x in Streptococcus pneumoniae isolate k-421 at 1.1 ng/ml to 1.1 ug /ml; summary of the method: as §1
[3] = target: T2, Penicillin-binding protein 1A (Streptococcus pneumoniae serotype 4 (strain ATCC BAA-334 / TIGR4)) (UniProt Q04707); assay: Binding affinity to PBP 1a in Streptococcus pneumoniae isolate k-637 at 1.1 ng/ml to 1.1 ug /ml; summary of the method: as §1
T2 sequence (whole entry): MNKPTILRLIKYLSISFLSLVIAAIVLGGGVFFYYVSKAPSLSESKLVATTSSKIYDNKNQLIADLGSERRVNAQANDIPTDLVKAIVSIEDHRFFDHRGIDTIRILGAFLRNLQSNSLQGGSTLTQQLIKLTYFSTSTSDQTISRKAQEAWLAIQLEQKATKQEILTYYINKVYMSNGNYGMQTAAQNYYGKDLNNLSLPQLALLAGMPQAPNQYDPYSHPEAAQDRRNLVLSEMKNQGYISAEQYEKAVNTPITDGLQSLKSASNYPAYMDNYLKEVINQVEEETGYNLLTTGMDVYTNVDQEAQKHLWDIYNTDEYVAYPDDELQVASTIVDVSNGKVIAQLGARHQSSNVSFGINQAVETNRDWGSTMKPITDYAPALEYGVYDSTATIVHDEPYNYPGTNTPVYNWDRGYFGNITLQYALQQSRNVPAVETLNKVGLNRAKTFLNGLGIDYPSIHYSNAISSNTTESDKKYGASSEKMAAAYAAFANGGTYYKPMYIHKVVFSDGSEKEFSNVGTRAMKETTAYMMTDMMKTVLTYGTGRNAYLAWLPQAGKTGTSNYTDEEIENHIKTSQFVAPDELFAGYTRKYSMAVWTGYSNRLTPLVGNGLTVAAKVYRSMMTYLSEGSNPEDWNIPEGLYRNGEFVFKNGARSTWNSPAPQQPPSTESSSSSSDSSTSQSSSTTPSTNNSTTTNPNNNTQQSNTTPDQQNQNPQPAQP

[4] = target: T3, Penicillin-binding protein 2X (Streptococcus pneumoniae R6) (UniProt P59676); assay: Binding affinity to PBP 2x in Streptococcus pneumoniae R6 at 1.1 ng/ml to 1.1 ug /ml; summary of the method: as §1
T3 sequence (whole entry): T1 sequence (whole entry) with T385M

[5] = test system: Streptococcus pneumoniae; assay: Antimicrobial activity against Streptococcus pneumoniae isolate k-637 obtained from CSF of patient; format: functional
[6] = test system: Streptococcus pneumoniae; assay: Antimicrobial activity against Streptococcus pneumoniae isolate 2904 obtained from blood of patient; format: functional
[7] = test system: Streptococcus pneumoniae; assay: Antimicrobial activity against Streptococcus pneumoniae isolate k-585 obtained from bronchoalveolar lavage fluid of patient; format: functional; conditions: isolate k-585, Lung
[8] = test system: Streptococcus pneumoniae; assay: Antimicrobial activity against Streptococcus pneumoniae isolate 2907 obtained from sinusitis of patient; format: functional
[9] = test system: Streptococcus pneumoniae; assay: Antimicrobial activity against Streptococcus pneumoniae isolate 657 obtained from sputum of patient; format: functional
[10] = test system: Streptococcus pneumoniae; assay: Antimicrobial activity against Streptococcus pneumoniae isolate k-598 obtained from bronchoalveolar lavage fluid of patient; format: functional; conditions: Lung
[11] = test system: Streptococcus pneumoniae; assay: Antimicrobial activity against Streptococcus pneumoniae isolate 40 obtained from blood of patient; format: functional
[12] = test system: Streptococcus pneumoniae; assay: Antimicrobial activity against Streptococcus pneumoniae ATCC BAA-612; format: functional
[13] = test system: Streptococcus pneumoniae; assay: Antimicrobial activity against Streptococcus pneumoniae isolate 909 obtained from bronchoalveolar lavage fluid of patient; format: functional; conditions: isolate 909, Lung
[14] = test system: Streptococcus pneumoniae; assay: Antimicrobial activity against Streptococcus pneumoniae isolate k-421 obtained from ear of patient; format: functional
[15] = test system: Streptococcus pneumoniae; assay: Antimicrobial activity against Streptococcus pneumoniae isolate 4134 obtained from sputum of patient; format: functional
[16] = test system: Streptococcus pneumoniae; assay: Antimicrobial activity against Streptococcus pneumoniae isolate 187 obtained from bronchoalveolar lavage fluid of patient; format: functional; conditions: isolate 187, Lung
[17] = test system: Streptococcus pneumoniae; assay: Antimicrobial activity against Streptococcus pneumoniae ATCC BAA-343; format: functional

| SMILES | Activity [1] | Activity [2] | Activity [3] | Activity [4] | MIC [5] [µg/mL] | MIC [6] [µg/mL] | MIC [7] [µg/mL] | MIC [8] [µg/mL] | MIC [9] [µg/mL] | MIC [10] [µg/mL] | MIC [11] [µg/mL] | MIC [12] [µg/mL] | MIC [13] [µg/mL] | MIC [14] [µg/mL] | MIC [15] [µg/mL] | MIC [16] [µg/mL] | MIC [17] [µg/mL] |
| --- | --- | --- | --- | --- | --- | --- | --- | --- | --- | --- | --- | --- | --- | --- | --- | --- | --- |
| Cc1cc(C)n2c1C=C1C=CC(CCC(=O)Nc3ccc(OCC(=O)N[C@@H]4C(=O)N5[C@@H]4SC(C)(C)[C@@H]5C(=O)O)cc3)=[N+]1[B-]2(F)F | inactive | inactive | Active | inactive |  |  |  |  |  |  |  |  |  |  |  |  |  |
| CC1(C)S[C@@H]2[C@H](NC(=O)[C@H](N)c3ccc(O)cc3)C(=O)N2[C@H]1C(=O)O [AMOXICILLIN] |  |  |  |  | 2 (≈ 5.47 µM) | 2 (≈ 5.47 µM) | 4 (≈ 10.9 µM) | 0.25 (≈ 0.684 µM) | 0.06 (≈ 0.164 µM) | 16 (≈ 43.8 µM) | 8 (≈ 21.9 µM) | 0.12 (≈ 0.328 µM) | 8 (≈ 21.9 µM) | 2 (≈ 5.47 µM) | 1 (≈ 2.74 µM) | 16 (≈ 43.8 µM) | 2 (≈ 5.47 µM) |
| CO/N=C(\C(=O)N[C@@H]1C(=O)N2C(C(=O)[O-])=C(C[N+]3(C)CCCC3)CS[C@H]12)c1csc(N)n1 [CEFEPIME] |  |  |  |  | 2 (≈ 4.16 µM) | 1 (≈ 2.08 µM) | 1 (≈ 2.08 µM) | 0.25 (≈ 0.52 µM) | 0.06 (≈ 0.125 µM) | 8 (≈ 16.6 µM) | 1 (≈ 2.08 µM) | 0.25 (≈ 0.52 µM) | 1 (≈ 2.08 µM) | 1 (≈ 2.08 µM) | 1 (≈ 2.08 µM) | 2 (≈ 4.16 µM) | 4 (≈ 8.32 µM) |
| CO/N=C(\C(=O)N[C@@H]1C(=O)N2C(C(=O)O)=C(COC(C)=O)CS[C@H]12)c1csc(N)n1 [CEFOTAXIME] |  |  |  |  | 1 (≈ 2.2 µM) | 4 (≈ 8.78 µM) | 1 (≈ 2.2 µM) | 0.25 (≈ 0.549 µM) | 0.06 (≈ 0.132 µM) | 16 (≈ 35.1 µM) | 4 (≈ 8.78 µM) | 0.06 (≈ 0.132 µM) | 2 (≈ 4.39 µM) | 2 (≈ 4.39 µM) | 0.5 (≈ 1.1 µM) | 8 (≈ 17.6 µM) | 4 (≈ 8.78 µM) |
| CO/N=C(\C(=O)N[C@@H]1C(=O)N2C(C(=O)O)=C(CSc3nc(=O)c(O)nn3C)CS[C@H]12)c1csc(N)n1 [CEFTRIAXONE] |  |  |  |  | 0.5 (≈ 0.902 µM) | 2 (≈ 3.61 µM) | 0.25 (≈ 0.451 µM) | 0.25 (≈ 0.451 µM) | 0.06 (≈ 0.108 µM) | 4 (≈ 7.21 µM) | 4 (≈ 7.21 µM) | 0.06 (≈ 0.108 µM) | 1 (≈ 1.8 µM) | 1 (≈ 1.8 µM) | 0.25 (≈ 0.451 µM) | 4 (≈ 7.21 µM) | 4 (≈ 7.21 µM) |
| CO/N=C(\C(=O)N[C@@H]1C(=O)N2C(C(=O)O)=C(COC(N)=O)CS[C@H]12)c1ccco1 [CEFUROXIME] |  |  |  |  | 4 (≈ 9.43 µM) | 16 (≈ 37.7 µM) | 2 (≈ 4.71 µM) | 0.25 (≈ 0.589 µM) | 0.12 (≈ 0.283 µM) | > 32 | 32 (≈ 75.4 µM) | 0.12 (≈ 0.283 µM) | 8 (≈ 18.9 µM) | 2 (≈ 4.71 µM) | 2 (≈ 4.71 µM) | > 32 | 8 (≈ 18.9 µM) |
| C[C@@H](O)[C@H]1C(=O)N2C(C(=O)O)=C(S[C@@H]3CN[C@H](C(=O)N(C)C)C3)[C@H](C)[C@H]12 [MEROPENEM] |  |  |  |  | 0.5 (≈ 1.3 µM) | 0.5 (≈ 1.3 µM) | 0.25 (≈ 0.652 µM) | 0.12 (≈ 0.313 µM) | 0.06 (≈ 0.156 µM) | 0.5 (≈ 1.3 µM) | 0.5 (≈ 1.3 µM) | 0.06 (≈ 0.156 µM) | 0.25 (≈ 0.652 µM) | 0.25 (≈ 0.652 µM) | 0.25 (≈ 0.652 µM) | 0.5 (≈ 1.3 µM) | 0.5 (≈ 1.3 µM) |
| CC1(C)S[C@@H]2[C@H](NC(=O)Cc3ccccc3)C(=O)N2[C@H]1C(=O)O [PENICILLIN G] |  |  |  |  | 8 (≈ 23.9 µM) | 4 (≈ 12 µM) | 4 (≈ 12 µM) | 0.5 (≈ 1.5 µM) | 0.12 (≈ 0.359 µM) | 8 (≈ 23.9 µM) | 8 (≈ 23.9 µM) | 0.12 (≈ 0.359 µM) | 4 (≈ 12 µM) | 2 (≈ 5.98 µM) | 2 (≈ 5.98 µM) | 8 (≈ 23.9 µM) | 8 (≈ 23.9 µM) |
